From ChEMBL document CHEMBL1147591, “A novel class of apical sodium-dependent bile acid transporter inhibitors: the amphiphilic 4-oxo-1-phenyl-1,4-dihydroquinoline derivatives” (Bioorg Med Chem Lett, 2004) come the findings set out here.

Experiment [1] has as its system Ileal sodium/bile acid cotransporter (hamster). The experiment in a line: Inhibition of ASBT as [3H]taurocholate uptake in hamster ileal ring at 30 ug/mL. The conditions noted are these: Syrian hamster.
The subject of experiment [2] is Cricetinae gen. sp. Kind of experiment: Evaluated for total non HDL- cholesterol in hamster at a dose of 0.3 mg/kg. It counts as functional. The essentials: (§1)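 Chow-fed male Syrian golden hamsters dosed orally by gavage in 0.5% carboxymethylcellulose vehicle once daily in the evening for 14 consecutive days at 0.3, 1, 3, 10, 30 or 100 mg/kg/day. Chow and water were given freely and animals weighed daily. They were sacrificed the morning after the 14th dose. Serum was assayed for triglycerides, total cholesterol and lipoprotein cholesterol (VLDL+LDL, HDL).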

For experiment [3], the system named is Cricetinae gen. sp. The experiment in a line: Evaluated for total non HDL- cholesterol in hamster at a dose of 1.0 mg/kg. It counts as functional. In outline:
as §1

For experiment [4], the system named is Cricetinae gen. sp. Kind of experiment: Evaluated for total non HDL- cholesterol in hamster at a dose of 100.0 mg/kg. The class given is functional. In outline: as §1
The test system of experiment [5] is Cricetinae gen. sp. The experiment in a line: Evaluated for total non HDL- cholesterol in hamster at a dose of 3.0 mg/kg. The class given is functional. In outline:
as §1

For experiment [6], the system named is Cricetinae gen. sp. The experiment in a line: Evaluated for total non HDL- cholesterol in hamster at a dose of 30.0 mg/kg. The class given is functional. The essentials:
as §1

Experiment [7] concerns Cricetinae gen. sp. Kind of experiment: Evaluated for total serum cholesterol in hamster at a dose of 10.0 mg/kg. The class given is functional, Cricetulus griseus. In outline:
as §1

Experiment [8] has as its system Cricetinae gen. sp. Kind of experiment: Evaluated for total serum cholesterol in hamster at a dose of 100.0 mg/kg. It counts as functional, Cricetulus griseus. In outline: as §1
Experiment [9] concerns Cricetinae gen. sp. The experiment in a line: Evaluated for total serum cholesterol in hamster at a dose of 3.0 mg/kg. It counts as functional, Cricetulus griseus. The essentials: as §1
Experiment [10] deals with Cricetinae gen. sp. The experiment in a line: Evaluated for total serum cholesterol in hamster at a dose of 30.0 mg/kg. The class given is functional. In outline:
as §1

The subject of experiment [11] is Cricetinae gen. sp. Kind of experiment: Evaluated for total triglycerides in hamster at a dose of 0.3 mg/kg. The class given is functional, Cricetulus griseus. In outline: as §1
Experiment [12] has as its system Cricetinae gen. sp. The experiment in a line: Evaluated for total triglycerides in hamster at a dose of 1.0 mg/kg. The class given is functional, Cricetulus griseus. In outline: as §1
The test system of experiment [13] is Cricetinae gen. sp. The experiment in a line: Evaluated for total triglycerides in hamster at a dose of 10.0 mg/kg. It counts as functional, Cricetulus griseus. In outline: as §1
Experiment [14] concerns Cricetinae gen. sp. Kind of experiment: Evaluated for total triglycerides in hamster at a dose of 3.0 mg/kg. It counts as functional, Cricetulus griseus. In outline:
as §1

For experiment [15], the system named is Cricetinae gen. sp. Kind of experiment: Evaluated for total triglycerides in hamster at a dose of 30.0 mg/kg. The class given is functional, Cricetulus griseus. The essentials:
as §1

The subject of experiment [16] is Cricetinae gen. sp. The experiment in a line: Evaluated for total serum cholesterol in hamster at a dose of 0.3 mg/kg. It counts as functional. In outline:
as §1

Experiment [17] deals with Cricetinae gen. sp. The experiment in a line: Evaluated for total serum cholesterol in hamster at a dose of 1.0 mg/kg. It counts as functional, Cricetulus griseus. The essentials: as §1
Experiment [18] relates to Cricetinae gen. sp. Kind of experiment: Evaluated for total HDL-cholesterol in hamster at a dose of 100.0 mg/kg. It counts as functional. In outline:
as §1

Experiment [19] deals with Cricetinae gen. sp. Kind of experiment: Evaluated for total HDL-cholesterol in hamster at a dose of 3.0 mg/kg. The class given is functional. The essentials: as §1
Experiment [20] has as its system Cricetinae gen. sp. Kind of experiment: Evaluated for total HDL-cholesterol in hamster at a dose of 30.0 mg/kg. The class given is functional. In outline: as §1
In experiment [21] the test system is Cricetinae gen. sp. The experiment in a line: Evaluated for total HDL-cholesterol in hamster at a dose of 0.3 mg/kg. It counts as functional. In outline:
as §1

The subject of experiment [22] is Cricetinae gen. sp. The experiment in a line: Evaluated for total HDL-cholesterol in hamster at a dose of 1.0 mg/kg. The class given is functional. The essentials:
as §1

In experiment [23] the test system is Cricetinae gen. sp. The experiment in a line: Evaluated for total HDL-cholesterol in hamster at a dose of 10.0 mg/kg. The class given is functional. The essentials: as §1
Experiment [24] in a line: Ratio between total non HDL-cholesterol and HDL-cholesterol in hamster at a dose of 0.3 mg/kg. The class given is functional. The essentials: (§2)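 Chow-fed male Syrian golden hamsters were dosed by oral gavage in 0.5% carboxymethylcellulose each evening for 14 consecutive days, with free access to chow and water. Animals were weighed daily and killed the morning after the 14th dose. Serum lipoprotein cholesterol profiles were measured, and the ratio of non-HDL (VLDL plus LDL) cholesterol to HDL-cholesterol was calculated.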

Experiment [25] in a line: Ratio between total non HDL-cholesterol and HDL-cholesterol in hamster at a dose of 1.0 mg/kg. It counts as functional. The essentials:
as §2

Experiment [26] is described as follows: Ratio between total non HDL-cholesterol and HDL-cholesterol in hamster at a dose of 10.0 mg/kg. It counts as functional. The essentials: as §2
A short description of experiment [27]: Ratio between total non HDL-cholesterol and HDL-cholesterol in hamster at a dose of 100.0 mg/kg. It counts as functional. In outline: as §2
The nature of experiment [28]: Ratio between total non HDL-cholesterol and HDL-cholesterol in hamster at a dose of 3.0 mg/kg. It counts as functional. The essentials: as §2
Experiment [29] can be described thus: Ratio between total non HDL-cholesterol and HDL-cholesterol in hamster at a dose of 30.0 mg/kg. The class given is functional. The essentials: as §2
For experiment [30], the system named is Mesocricetus auratus. The experiment in a line: Evaluated for total triglycerides in hamster at a dose of 100.0 mg/kg.
Experiment [31] relates to Mesocricetus auratus. Kind of experiment: Evaluated for total non HDL- cholesterol in hamster at a dose of 10.0 mg/kg.

The compound `CCN(C(=O)c1cn(-c2cc(OC)cc(OCCCCCCCC[N+]34CCN(CC3)CC4)c2)c2cc(OC)ccc2c1=O)c1cc(F)cc(F)c1` returned an inhibition at 30 µg/mL in [1] of 83%.
Same read-out and setting: the value for `CCN(C(=O)c1cn(-c2cc(OC)cc(OCc3ccc(C[N+]45CCN(CC4)CC5)cc3)c2)c2cc(OC)ccc2c1=O)c1cc(F)cc(F)c1` was 71%; that for `CCN(C(=O)c1cn(-c2cc(OC)cc(OC)c2)c2cc(OCCCCCCCC[N+]34CCN(CC3)CC4)ccc2c1=O)c1cc(F)cc(F)c1` was 94%; that for `CCN(C(=O)c1cn(-c2cc(OC)cc(OC)c2)c2cc(OCc3ccc(C[N+]45CCN(CC4)CC5)cc3)ccc2c1=O)c1cc(F)cc(F)c1` was 71%.
On the same count and under the same terms, the value for `CCN(C(=O)c1cn(-c2cc(OC)cc(OC)c2)c2cc(OCCCC[N+]34CCN(CC3)CC4)ccc2c1=O)c1cc(F)cc(F)c1` was 24%.
Regarding `CCN(C(=O)c1cn(-c2cc(OC)cc(OC)c2)c2cc(OCCCCCCC[N+]34CCN(CC3)CC4)ccc2c1=O)c1cc(F)cc(F)c1.[Br-]`, the Non-HDL-C in experiment [2] was determined as 75.7 mg/dL; in [3] it was 85.2 mg/dL; in experiment [4] it was 57 mg/dL; in experiment [5], 94.1 mg/dL; in [6], 78.9 mg/dL; in [31] it was 74.3 mg/dL. In addition, the TC was 144.1 mg/dL in [7]; 118.9 mg/dL in experiment [8]; 174.3 mg/dL in [9]; 142.8 mg/dL in experiment [10]; 157.4 mg/dL in experiment [16]; 166.9 mg/dL in experiment [17]. Moreover, the TG in [11] was determined as 142.7 mg/dL; in experiment [12] it was 249.3 mg/dL; in experiment [13] it was 217.6 mg/dL; in experiment [14], 270.8 mg/dL; in experiment [15] it was 235 mg/dL; in [30], 217.7 mg/dL. Further, the HDL-C was found to be 61.9 mg/dL in [18]; 80.2 mg/dL in experiment [19]; 63.9 mg/dL in [20]; 81.8 mg/dL in experiment [21]; 81.7 mg/dL in experiment [22]; 69.8 mg/dL in [23]. Moreover, the Ratio in experiment [24] stood at 0.9; in experiment [25], 1.1; in experiment [26], 1.1; in experiment [27] it was 0.9; in [28], 1.2; in experiment [29], 1.3. For the same compound, in experiment [1], the inhibition at 30 µg/mL amounted to 100%.
Compound `CCN(C(=O)c1cn(-c2cc(OC)cc(OC)c2)c2cc(OC)ccc2c1=O)c1cc(F)cc(F)c1` had an inhibition at 30 µg/mL in experiment [1] of 64%.
The compound `CCN(C(=O)c1cn(-c2ccc(OC)cc2)c2cc(OC)ccc2c1=O)c1cc(F)cc(F)c1` returned an inhibition at 30 µg/mL in experiment [1] of 64%.
The same measure, in the same setting: to `CCN(C(=O)c1cn(-c2cc(OC)cc(OCCCCCC[N+]34CCN(CC3)CC4)c2)c2cc(OC)ccc2c1=O)c1cc(F)cc(F)c1` belongs 83%; to `CCN(C(=O)c1cn(-c2ccc(OCc3ccc(C[N+]45CCN(CC4)CC5)cc3)cc2)c2cc(OC)ccc2c1=O)c1cc(F)cc(F)c1`, 41%.
Still for that read-out and setting: to `CCN(C(=O)c1cn(-c2cc(OC)cc(OCCCCCCC[N+]34CCN(CC3)CC4)c2)c2cc(OC)ccc2c1=O)c1cc(F)cc(F)c1` belongs 86%; to `CCN(C(=O)c1cn(-c2cc(OC)cc(OC)c2)c2cc(OCCCCC[N+]34CCN(CC3)CC4)ccc2c1=O)c1cc(F)cc(F)c1`, 67%.
`CCN(C(=O)c1cn(-c2cc(OC)cc(OC)c2)c2cc(OCCCCCC[N+]34CCN(CC3)CC4)ccc2c1=O)c1cc(F)cc(F)c1` came in with an inhibition at 30 µg/mL in [1] of 88%.

The term inhibition denotes the relative decrease from the control value, in per cent.
